As usually defined, the Kd is a measure of binding affinity in units of concentration.

Assay [1] addresses T1, PYL1 (Arabidopsis thaliana, UniProt Q8VZS8).
T1 sequence (Q8VZS8 1-221): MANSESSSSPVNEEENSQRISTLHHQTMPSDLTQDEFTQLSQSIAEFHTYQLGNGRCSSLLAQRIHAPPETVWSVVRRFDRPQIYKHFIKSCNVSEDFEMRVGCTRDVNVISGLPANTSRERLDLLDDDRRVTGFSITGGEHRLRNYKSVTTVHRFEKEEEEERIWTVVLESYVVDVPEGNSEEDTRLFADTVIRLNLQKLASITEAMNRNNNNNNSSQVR
Put plainly: ITC binding to PYL1. In short, it runs like this: (§1)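 Full-length N-terminal His6-tagged receptor was expressed in E. coli BL21(DE3) and purified by Ni-NTA, ion exchange and gel filtration, with the tag removed. ITC ran at 25 °C in 25 mM HEPES, 100 mM NaCl, pH 7.5, using degassed ligand dissolved in the same buffer. Final protein was 50–100 μM and ligand 500–1000 μM.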

Assay [2] deals with T2, PYR1 (Arabidopsis thaliana, UniProt O49686).
T2 sequence (O49686 1-191): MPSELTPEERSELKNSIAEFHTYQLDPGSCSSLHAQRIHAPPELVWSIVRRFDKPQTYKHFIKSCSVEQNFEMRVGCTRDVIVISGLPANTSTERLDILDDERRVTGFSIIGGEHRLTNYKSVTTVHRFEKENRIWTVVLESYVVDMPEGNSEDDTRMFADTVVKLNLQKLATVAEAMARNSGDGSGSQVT
Put plainly: ITC binding to PYR1. The note with it: PYR1 wild type. The essentials: as §1

Assay [3] has as its system HAB1 with PYR1, PYL1, PYL2, PYL3, PYL5, PYL6 and PYL10. Put plainly: Phosphatase assay, HAB1 with all seven tested PYLs. The class given is biochemical, Arabidopsis thaliana. The following applies: 5 μM ABA. The essentials: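 Recombinant His-tagged HAB1 phosphatase activity was measured with a Ser/Thr phosphatase assay system. Receptor:HAB1 was 0.4:0.4 μM (1:1) for PYR1, PYL1, PYL2 and PYL3, and 0.8:0.4 μM (2:1) for PYL5, PYL6 and PYL10. Mixtures were incubated with 5 μM ABA, 50 μM test compound, or both. Three biological replicates were run.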

The test system of assay [4] is Arabidopsis thaliana seeds (WT Col-0 and mutants). Put plainly: Seed germination assay. The note with it: ABA 1 µM. The class given is in vivo. In short, it runs like this: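 WT Col-0 and mutant seeds (pyr1/pyl1/pyl2/pyl4, pyl3/pyl7/pyl9/pyl11/pyl12, PYL4 overexpression) were stratified for 4 days. They were sown on half-strength MS agar with 1% sucrose containing 0.05% DMSO, 1 µM ABA, 1 µM test compound, or both. Each treatment used 40 seeds per plate on three plates, at 22 °C under long days. Seeds were scored daily as germinated when green cotyledons appeared.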

In assay [5] the test system is Arabidopsis WT (Col) seedlings. Put plainly: RNA-Seq transcriptome analysis. The class given is in vivo, Arabidopsis thaliana. The following applies: ten-day-old plants, 50 μM, 3 h. The essentials:
(§2)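 Ten-day-old WT Col seedlings were mock-treated or exposed to 50 μM ABA or test compound for 3 h, in biological duplicates. Total RNA was sequenced as 50 bp paired-end reads, about 20 million per sample. Reads were mapped to the Arabidopsis gene model and counted per gene, then tested for differential expression. DEGs were subjected to GO analysis.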

Assay [6] deals with Arabidopsis WT (Col) seedlings. Put plainly: GO analysis of DEGs. The class given is in vivo, Arabidopsis thaliana. The note with it: unique DEGs. In short, it runs like this:
as §2

Assay [7] concerns the target T3, PYR1 dimer (Arabidopsis thaliana, UniProt O49686).
T3 sequence (O49686 1-191): T2 sequence (O49686 1-191)
Put plainly: SEC-MALLS protein oligomeric state. The following applies: 1 mM chemical(s), PYR1 80 μM. In short, it runs like this: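 Size exclusion used a Superdex S200 column in 20 mM Tris pH 7.5, 150 mM NaCl, 1 mM β-mercaptoethanol, at 20 °C and 0.5 ml/min. The equilibration buffer held 1 mM ABA, 1 mM test compound, or both. Receptor was injected at 80 μM. Weight-averaged molar mass was calculated from on-line MALLS with a 690 nm laser.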

The target of assay [8] is T1, PYL1. The note with it: PYL1, literature value; cited from earlier work.
For assay [9], the system named is seed germination. The note with it: cited from earlier work.

The structures appear in SMILES notation. Where two headings read alike, the source gives them in different places.

Consider `CC1=CC(=O)CC(C)(C)[C@@]1(O)/C=C/C(C)=C\C(=O)O` [ABA, Abscisic acid], for which the dissociation constant (Kd) in [1] is 23.5 µM; in assay [2], 22 µM; in assay [8], approximately 50 µM. Also, in assay [3], the “inhibition of HAB1 activity” value was not below 70%. The germination rate result in assay [4] (4OE seeds), in assay [4] (3791112 seeds) and in assay [4] (WT seeds) was “lower than 30%” each time. Moreover, in [4] (1124 (pyr1/pyl1/pyl2/pyl4) seeds), the germination phenotype entry is recorded as “ABA insensitive phenotype”. In addition, in [5], the “number of genes specifically responsive” value is reported as 2602. For the same compound, the “number of differentially expressed genes (DEGs) induced” value in assay [5] (relative to DMSO) came out at 3366. The “number of genes involved in seed germination induced (GO:0009845)” value in assay [6] was 28. Besides, in assay [7], the “elution volume of PYR1” value was in the range of 16.02 to 17.05 mL. In addition, the “molecular mass of PYR1” value in assay [7] (dimer theoretical 43 kDa) is given as 22 ± 2 kDa.

On to `N#Cc1c(C2CC2)cc(CC(=O)NC2(C(=O)O)CCCCC2)cc1C1CC1` [opabactin], for which the “activity in inhibiting seed germination relative to ABA” value in [9] is on record as ~ 10 fold.
